Reference: PubChem BioAssay
Inconclusive results are not listed.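 Rule for the calls, unless noted: active = inhibition over a set limit, the all-compound mean plus 3 SD, in both replicate runs; inconclusive = over that limit in just one replicate run; inactive = at or under that limit in both runs.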

Experiments:
[1] = OD615 S. cerevisiae growth inhibition, permissive medium, pilot counter-assay, permissive growth control for S. cerevisiae lifespan shortening project (AID 705;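 active = growth inhibition above 25% in both replicates, a cutoff set 3 SD above the mean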); details: OD615, 24 h, at 10 µM, active compounds read high
In short: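 assay system = Saccharomyces cerevisiae strain carrying genetically modified DeaD replicative-lifespan system | medium = SC raffinose/galactose permissive medium | dosing = 10 µM single dose, 0.25% DMSO | schedule = 24 h compound exposure at 30 °C after 4 h pre-growth | measured by = OD at 615 nm | read-out basis = growth inhibition from lowered OD615 after 24 h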

[2] = Restrictive medium S. cerevisiae growth inhibition, OD615, pilot screen of yeast lifespan reduction project, restrictive growth control (AID 706;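 active = growth inhibition above a set limit, 3 SD over mean compound inhibition, in both replicates, cut at about 43% in these data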;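 note: modified DeaD lifespan yeast strain shifted to restrictive glucose medium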); details: OD615, 48 h, at 10 µM, active compounds read high
In short: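 Buffer or medium: CSMM-D glucose medium. Material: genetically modified Saccharomyces cerevisiae, DeaD replicative lifespan assay strain. Times: 48 h compound exposure at 30 °C. Measured by: optical density at 615 nm.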

[3] = viability gain of MRP-1-high H69AR cells under doxorubicin, pilot screen, MRP-1 activator project, CellTiter-Glo, duplicate (AID 807;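 active = viability increase at or above a cutoff of the median across tested compounds plus 3 SD, cut at about 8.5% in these data, passing the limit was not always enough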;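 note: compound pretreatment 18-22 h then 72 h combined with doxorubicin; 0% = doxorubicin alone and 100% = vehicle without doxorubicin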); details: H69AR viability with doxorubicin, CellTiter-Glo luminescence; at 10 µM; active compounds read high
[4] = growth suppression of beta-catenin knockout HCT116, pilot screen, human colon tumor cells (AID 823;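 active = cell viability at or below a set limit in both duplicate runs, the limit being the all-compound median minus 4 SD, cut at about 23% in these data, passing the limit was not always enough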;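 note: 0% = wells killed by 20 µM Hyamine and 100% = untreated DMSO cell wells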); details: CellTiter-Glo, 60 h, at 10 µM, active compounds read low
[5] = growth suppression of PTEN-deleted HCT116, pilot screen, cell-based, HCT116 clonal line, CellTiter-Glo (AID 824;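 active = viability at or below 27.92% in each of two runs, the all-compound median minus 4 SD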;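 note: 0% = 20 µM Hyamine control and 100% = vehicle cell control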); details: 60 h, at 10 µM, active compounds read low
[6] = inhibitors of the yeast RAM network, pilot screen, dse1pr::URA3 reporter, 5-FOA selection (AID 869);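 note: 0% = DMSO wells with no growth and 100% = 10 µM 1-NA-PP1 with full growth; RAM network block rescues cells from 5-FOA so hits raise OD615 growth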; details: S. cerevisiae dse1pr::URA3 5-FOA growth, OD615, 2 d; at 10 µM; active compounds read high; strain carries analog-sensitive mutant Cbk1 kinase
[7] = RAM signaling pathway blockade in yeast – S. cerevisiae, Pdr1DBD-CYC8 efflux-inhibited sensitized strain, primary screen (AID 1298;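 active = RAM network inhibition above 8.4% in each of two replicates, 3 SD over the compound average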;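 note: 0% = DMSO untreated cells without growth and 100% = 10 µM 1-NA-PP1 full growth; higher means more yeast growth rescued from 5-FOA killing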); details: S. cerevisiae cbk1-as DSE1-URA3 strain, 5-FOA growth OD615, 2 d; at 50 µM; active compounds read high

Cc1cc(=O)c2c(C)nn(-c3ccccc3)c2[nH]1
inactive: growth inhibition [1] -2.51% | growth inhibition [2] 2.11% | viability increase [3] -2.26% | viability [4] 96.7% | viability [5] 92.3% | inhibition [6] 2.23% | RAM network inhibition [7] 1.4%

O=C(COC(=O)c1ccc(S(=O)(=O)N2CCOCC2)cc1)NC1CCCCCC1
inactive: growth inhibition [1] -5.28% | growth inhibition [2] -3.04% | viability increase [3] 0.74% | viability [4] 101% | viability [5] 105% | inhibition [6] 1.42% | RAM network inhibition [7] 3.1%

CCOc1ccc(-n2c(Cc3cc(=O)[nH]c(=O)[nH]3)nnc2SCC(=O)NC2CCCC2)cc1
inactive: growth inhibition [1] -1.49% | growth inhibition [2] 4.62% | viability increase [3] -0.16% | viability [4] 101% | viability [5] 100% | inhibition [6] -1.29% | RAM network inhibition [7] -0.37%

C=CCn1c(=N)c(C(=O)NCCCOC)cc2c(=O)n3cccc(C)c3nc21
inactive: growth inhibition [1] 2.23% | growth inhibition [2] 0.115% | viability increase [3] -2.3% | viability [4] 83.8% | viability [5] 88.5% | inhibition [6] 0.4% | RAM network inhibition [7] -0.47%

CCOC(=O)C(C)n1cnc2c(nnn2-c2cccc(Cl)c2)c1=O (stereo not given)
inactive: growth inhibition [1] -4.37% | growth inhibition [2] -3.95% | viability increase [3] 1.78% | viability [4] 102% | viability [5] 92.6% | inhibition [6] 2.58% | RAM network inhibition [7] 4.24%

COc1ccc(N(CC(=O)Nc2ccc(C)cn2)S(=O)(=O)c2c(C)nn(C)c2C)cc1
inactive: growth inhibition [1] -17.5% | growth inhibition [2] -9.45% | viability increase [3] -1.95% | viability [4] 97.5% | viability [5] 96.2% | inhibition [6] 0.055% | RAM network inhibition [7] 5.27%

CN(c1ccc(C(=O)O)cc1)S(=O)(=O)c1ccccc1
inactive: growth inhibition [1] 0.21% | growth inhibition [2] 5.12% | viability increase [3] -1.24% | viability [4] 99.5% | viability [5] 92.5% | inhibition [6] 1.14% | RAM network inhibition [7] 1.5%

O=C(Nc1nc2c(Cl)ccc(Cl)c2s1)c1ccco1
inactive: growth inhibition [1] -22% | growth inhibition [2] -3.32% | viability increase [3] -6.22% | viability [4] 90.1% | viability [5] 85.2% | inhibition [6] 1.41% | RAM network inhibition [7] 2.84%

COc1ccc(CCN=C2SCC(=O)N2C)cc1OC
inactive: growth inhibition [1] 3.32% | growth inhibition [2] 1.86% | viability increase [3] -0.79% | viability [4] 102% | viability [5] 97% | inhibition [6] 2.14% | RAM network inhibition [7] 6.13%

COc1ccc(OC)c2sc(NC(=O)C3CC3)nc12
inactive: growth inhibition [1] 1.08% | growth inhibition [2] 5.55% | viability increase [3] -3.24% | viability [4] 99.7% | viability [5] 90.3% | inhibition [6] 1.25% | RAM network inhibition [7] 6.06%

Cc1onc(-c2ccccc2Cl)c1C(=O)Nc1ccc(OCC(=O)N2CCOCC2)cc1
inactive: growth inhibition [1] 2.78% | growth inhibition [2] 5.62% | viability increase [3] -2.3% | viability [4] 104% | viability [5] 99.5% | inhibition [6] 1.5% | RAM network inhibition [7] 5.11%

O=C(/C=C\Nc1ccccn1)c1ccc(Cl)cc1
inactive: growth inhibition [1] -7.61% | growth inhibition [2] -36.4% | viability increase [3] 0.28% | viability [4] 83.5% | viability [5] 81.7% | inhibition [6] 2.68% | RAM network inhibition [7] 8.82%

Cc1ccc2oc(=O)c3cc(C(=O)NCc4ccco4)sc3c2c1
inactive: growth inhibition [1] -8.27% | growth inhibition [2] -8.27% | viability increase [3] -2.9% | viability [4] 102% | viability [5] 96.6% | inhibition [6] 3.86% | RAM network inhibition [7] 2.71%

CCC(=O)Nc1c(OC(=O)CC)ccc2c(C)cc(=O)oc12
inactive: growth inhibition [1] 5.45% | growth inhibition [2] 4.76% | viability increase [3] -2.02% | viability [4] 105% | viability [5] 88.7% | inhibition [6] 0.835% | RAM network inhibition [7] -0.83%

O=C(OCCCCN1C(=O)c2ccccc2C1=O)c1ccc(S(=O)(=O)N2CCCC2)cc1
inactive: growth inhibition [1] -11.7% | growth inhibition [2] -0.405% | viability increase [3] 0.28% | viability [4] 101% | viability [5] 100% | inhibition [6] 1.85% | RAM network inhibition [7] 4.52%

C1CCC(Nc2nnnn2C2CCCCC2)CC1
inactive: growth inhibition [1] -16.8% | growth inhibition [2] -16.1% | viability increase [3] -2.17% | viability [4] 90.4% | viability [5] 92.5% | inhibition [6] 1.41% | RAM network inhibition [7] 3.33%

Cn1c2c(c(=O)n(C)c1=O)C(c1cc3c(cc1Br)OCO3)CC(=O)N2 (stereo not given)
inactive: growth inhibition [1] -4.86% | growth inhibition [2] -4.15% | viability increase [3] -0.66% | viability [4] 105% | viability [5] 99% | inhibition [6] -0.625% | RAM network inhibition [7] 4.1%

O=C(NCCN1C(=O)C2C3C=CC(C3)C2C1=O)NCc1ccccc1 (stereo not given)
inactive: growth inhibition [1] -14.8% | growth inhibition [2] 3.81% | viability increase [3] -0.69% | viability [4] 102% | viability [5] 99.8% | inhibition [6] 1.61% | RAM network inhibition [7] 1.83%

COC(=O)c1cn(NC(=O)CC2CCCCC2)c(=O)c2ccccc12
inactive: growth inhibition [1] 7.57% | growth inhibition [2] 1.75% | viability increase [3] 0.01% | viability [4] 94% | viability [5] 91.7% | inhibition [6] 0.24% | RAM network inhibition [7] 2.22%

Cc1c(C(=O)NCc2ccc3c(c2)OCO3)oc2ccc(S(=O)(=O)N3CCCCCC3)cc12
inactive: growth inhibition [1] -14% | growth inhibition [2] -7.72% | viability increase [3] -1.19% | viability [4] 77.5% | viability [5] 77.3% | inhibition [6] 1.82% | RAM network inhibition [7] 10.9%

Cn1c(=O)[nH]c(=O)c2c1nc(N1CCCC1)n2CC(O)COc1ccccc1 (stereo not given)
inactive: growth inhibition [1] -10.3% | growth inhibition [2] -7.92% | viability increase [3] -2.57% | viability [4] 100% | viability [5] 102% | inhibition [6] 2.5% | RAM network inhibition [7] 1.94%

COc1ccccc1-c1coc2cc(O)cc(O)c2c1=O
inactive: growth inhibition [1] 3.81% | growth inhibition [2] 9.45% | viability increase [3] 0.63% | viability [4] 93.4% | viability [5] 92.6% | inhibition [6] 0.26% | RAM network inhibition [7] 0.05%

CCSc1nnc(NC(=O)c2c(-c3ccccc3Cl)noc2C)s1
inactive: growth inhibition [1] 0.595% | growth inhibition [2] 2.59% | viability increase [3] -1.87% | viability [4] 97.8% | viability [5] 88.2% | inhibition [6] 1.04% | RAM network inhibition [7] 8.79%

Cc1sc2nc(NCCO)[nH]c(=O)c2c1C
inactive: growth inhibition [1] -15.5% | growth inhibition [2] -23.2% | viability increase [3] -2.72% | viability [4] 107% | viability [5] 97.2% | inhibition [6] 0.885% | RAM network inhibition [7] -1.79%

O=C(C1CCC(=O)N1Cc1cccnc1)N1CCN(c2ccc(F)cc2)CC1 (stereo not given)
inactive: growth inhibition [1] -0.085% | growth inhibition [2] -9.05% | viability increase [3] -2.73% | viability [4] 90.1% | viability [5] 88.4% | inhibition [6] 0.585% | RAM network inhibition [7] 5.89%
